“And” between values parts separate entries of the source, which are not always exact repeats. Equal values may be shown once. The source made the active and inactive calls.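 Rule for the calls: active = Chi band cutting by RecBCD reduced more than twofold versus the solvent-only control; inactive = reduction of twofold or less versus solvent-only control.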
molecular target: RecBCD enzyme subunit RecC (Escherichia coli (strain K12)) + RecBCD enzyme subunit RecB (Escherichia coli (strain K12)) (UniProt P07648+P08394); experiment: inhibition of Chi-specific DNA cleavage by RecBCD – biochemical, radioactive gel readout, single concentration, counter-screen for AddAB inhibitor project, late-stage follow-up (AID 623937); details: purified RecBCD, 32P DNA gel autoradiography, at 50 µM
How it was run: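 Test system: Purified E. coli RecBCD helicase-nuclease enzyme | Amount: RecBCD enzyme at 0.15 nM | Read-out: Loss of 1.46 kb Chi-cut fragment relative to DMSO | Timing: Enzyme reaction for 1 min at 37 °C | Technique: Agarose gel separation of labeled DNA products | Medium: 5 mM ATP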

RecBCD enzyme subunit RecC (Escherichia coli (strain K12)) + RecBCD enzyme subunit RecB (Escherichia coli (strain K12)), sequence (P07648 whole entry, looked up, the tested form may be a part): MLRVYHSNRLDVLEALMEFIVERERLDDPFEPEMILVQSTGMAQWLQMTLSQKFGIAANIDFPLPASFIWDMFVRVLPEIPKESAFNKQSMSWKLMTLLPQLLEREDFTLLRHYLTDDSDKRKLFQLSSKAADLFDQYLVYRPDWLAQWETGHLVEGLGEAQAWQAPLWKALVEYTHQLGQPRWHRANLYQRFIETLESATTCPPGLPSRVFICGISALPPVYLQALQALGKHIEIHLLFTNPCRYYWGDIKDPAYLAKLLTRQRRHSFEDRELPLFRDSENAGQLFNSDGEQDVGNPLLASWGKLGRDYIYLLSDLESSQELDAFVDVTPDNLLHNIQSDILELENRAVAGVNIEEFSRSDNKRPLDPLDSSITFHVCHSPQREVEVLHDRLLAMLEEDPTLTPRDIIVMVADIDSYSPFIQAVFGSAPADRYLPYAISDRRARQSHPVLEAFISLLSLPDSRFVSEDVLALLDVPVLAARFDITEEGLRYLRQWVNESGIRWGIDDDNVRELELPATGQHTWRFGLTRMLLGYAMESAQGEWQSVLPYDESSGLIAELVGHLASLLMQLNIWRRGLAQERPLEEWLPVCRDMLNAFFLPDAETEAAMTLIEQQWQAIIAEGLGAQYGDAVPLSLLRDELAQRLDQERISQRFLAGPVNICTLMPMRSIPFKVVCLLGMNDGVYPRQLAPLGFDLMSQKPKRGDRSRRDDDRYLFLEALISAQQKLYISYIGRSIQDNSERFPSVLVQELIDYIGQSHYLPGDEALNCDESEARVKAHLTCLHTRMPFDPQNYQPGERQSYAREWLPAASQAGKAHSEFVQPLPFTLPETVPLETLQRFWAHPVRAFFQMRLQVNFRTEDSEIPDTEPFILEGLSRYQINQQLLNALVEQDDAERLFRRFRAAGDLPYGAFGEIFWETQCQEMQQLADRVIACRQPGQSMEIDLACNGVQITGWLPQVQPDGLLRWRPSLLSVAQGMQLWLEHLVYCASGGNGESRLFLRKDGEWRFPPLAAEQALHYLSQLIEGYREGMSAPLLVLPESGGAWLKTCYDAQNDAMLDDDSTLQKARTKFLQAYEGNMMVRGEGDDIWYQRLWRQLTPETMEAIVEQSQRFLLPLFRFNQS
RecBCD enzyme subunit RecC (Escherichia coli (strain K12)) + RecBCD enzyme subunit RecB (Escherichia coli (strain K12)), sequence (P08394 whole entry, looked up, the tested form may be a part): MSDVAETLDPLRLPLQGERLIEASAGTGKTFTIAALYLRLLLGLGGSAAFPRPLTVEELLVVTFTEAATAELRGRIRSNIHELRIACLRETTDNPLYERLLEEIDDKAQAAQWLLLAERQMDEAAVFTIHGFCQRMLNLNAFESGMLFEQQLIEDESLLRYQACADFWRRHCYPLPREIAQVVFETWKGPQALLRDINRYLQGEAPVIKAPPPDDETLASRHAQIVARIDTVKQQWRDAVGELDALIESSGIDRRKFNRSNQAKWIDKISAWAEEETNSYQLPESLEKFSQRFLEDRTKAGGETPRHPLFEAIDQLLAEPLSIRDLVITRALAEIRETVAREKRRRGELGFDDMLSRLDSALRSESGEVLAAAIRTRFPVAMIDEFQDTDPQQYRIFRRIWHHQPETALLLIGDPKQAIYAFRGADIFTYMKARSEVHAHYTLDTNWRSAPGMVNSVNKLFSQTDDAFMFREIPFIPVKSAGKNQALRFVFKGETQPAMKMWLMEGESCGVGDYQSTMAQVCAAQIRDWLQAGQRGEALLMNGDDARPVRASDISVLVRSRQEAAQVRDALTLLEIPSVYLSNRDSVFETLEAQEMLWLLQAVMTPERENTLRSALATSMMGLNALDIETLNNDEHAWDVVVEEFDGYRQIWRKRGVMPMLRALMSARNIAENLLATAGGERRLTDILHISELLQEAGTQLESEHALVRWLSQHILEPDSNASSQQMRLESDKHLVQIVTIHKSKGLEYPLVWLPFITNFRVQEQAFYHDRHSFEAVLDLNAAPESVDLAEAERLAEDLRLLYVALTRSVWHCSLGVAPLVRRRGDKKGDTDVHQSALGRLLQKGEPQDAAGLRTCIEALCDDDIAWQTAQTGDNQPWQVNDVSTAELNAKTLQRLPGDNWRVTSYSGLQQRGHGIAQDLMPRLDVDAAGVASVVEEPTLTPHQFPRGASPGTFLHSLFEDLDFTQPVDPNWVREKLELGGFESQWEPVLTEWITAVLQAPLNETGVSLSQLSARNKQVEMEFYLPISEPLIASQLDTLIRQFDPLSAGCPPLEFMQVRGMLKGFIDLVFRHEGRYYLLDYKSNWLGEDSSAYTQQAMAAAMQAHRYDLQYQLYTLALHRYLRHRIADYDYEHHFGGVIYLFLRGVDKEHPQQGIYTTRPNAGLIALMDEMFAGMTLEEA

Row | Compound | fold reduction of Chi cutting
1 | CCn1cc(C(=O)O)c(=O)c2cnc(N3CCN(C(=S)NC(C)c4ccccc4)CC3)nc21 (stereo not drawn) | < 2 (inactive)
2 | CCn1cc(C(=O)O)c(=O)c2cnc(N3CCN(C(=O)Nc4ccccc4)CC3)nc21 | > 2
3 | CC(=O)Nc1ccc2nc(NC(=O)c3ccc([N+](=O)[O-])o3)sc2c1 | < 2 (inactive)
4 | CCn1cc(C(=O)O)c(=O)c2cnc(N3CCN(C(=S)Nc4ccccc4F)CC3)nc21 | < 2 (inactive)
5 | CCn1cc(C(=O)O)c(=O)c2cnc(N3CCNCC3)nc21 | < 2 (inactive)
6 | N#Cc1c(NC(=O)C2CC=CCC2C(=O)O)sc2c1CCC2 (stereo not drawn) | < 2 (inactive)
7 | CCn1cc(C(=O)O)c(=O)c2cnc(N3CCN(C(=S)Nc4ccc5c(c4)OCCO5)CC3)nc21 | > 2
8 | CCn1cc(C(=O)O)c(=O)c2cnc(N3CCN(C(=S)Nc4ccc(F)cc4)CC3)nc21 | > 2
9 | O=C(NCc1cccnc1)c1ccc([N+](=O)[O-])o1 | < 2 (inactive)
10 | O=C(OCC(=O)c1cccs1)c1ccc([N+](=O)[O-])o1 | < 2 (inactive)
11 | CCn1cc(C(=O)O)c(=O)c2cnc(N3CCN(C(=S)Nc4cccc(C(F)(F)F)c4)CC3)nc21 | < 2 (inactive)
12 | CCn1cc(C(=O)O)c(=O)c2cnc(N3CCN(C(=S)NC(=O)c4cccnc4)CC3)nc21 | < 2 (inactive)
13 | N#Cc1c(NC(=O)c2cnccn2)sc2c1CCCC2 | < 2 (inactive)
14 | CCn1cc(C(=O)O)c(=O)c2cnc(N3CCN(C(=S)Nc4ccccc4)CC3)nc21 | > 2
15 | CC1CCc2c(sc(NC(=O)c3ccc([N+](=O)[O-])o3)c2N)C1 (stereo not drawn) | > 2
16 | N#Cc1c(NC(=O)c2ccc([N+](=O)[O-])o2)sc2c1CCCC2 | < 2 (inactive)
17 | Cc1sc(NC(=O)c2ccc(Br)o2)c(C#N)c1C | < 2 (inactive)
18 | N#Cc1c(NC(=O)c2ccccc2)sc2c1CCC2 | < 2 (inactive)
19 | CCn1cc(C(=O)O)c(=O)c2cnc(N3CCN(C(=S)Nc4ccccc4C)CC3)nc21 | < 2 (inactive)
20 | O=C(Nc1ccc(N2CCOCC2)cc1)c1ccc([N+](=O)[O-])o1 | < 2 (inactive)
21 | CCn1cc(C(=O)O)c(=O)c2cnc(N3CCN(C(=S)NC4CC5CCC4C5)CC3)nc21 (stereo not drawn) | > 2
22 | O=C(Nc1ncccn1)c1ccc([N+](=O)[O-])o1 | > 2
23 | C=CCn1c(Sc2ncc([N+](=O)[O-])s2)n[nH]c1=O | < 2 (inactive)
24 | N#Cc1c(NC(=O)c2ccccc2C(=O)O)sc2c1CCCC2 | > 2

Row | Compound | fold reduction of Chi cutting
25 | C=CCNC(=S)N1CCN(c2ncc3c(=O)c(C(=O)O)cn(CC)c3n2)CC1 | < 2 (inactive)
26 | CCn1cc(C(=O)O)c(=O)c2cnc(N3CCN(C(=S)NCc4ccccc4)CC3)nc21 | < 2 (inactive)
27 | CCn1cc(C(=O)O)c(=O)c2cnc(N3CCN(C(=S)NC(=O)c4ccco4)CC3)nc21 | < 2 (inactive)
28 | Cc1cccnc1NC(=O)c1ccc([N+](=O)[O-])o1 | < 2 (inactive)
29 | NC(=O)c1ccsc1NC(=O)COC(=O)c1ccc([N+](=O)[O-])o1 | < 2 (inactive)
30 | CCn1cc(C(=O)O)c(=O)c2cnc(N3CCN(C(=S)Nc4ccc5c(c4)OCO5)CC3)nc21 | < 2 (inactive)
31 | CC1(C)Cc2c(sc(NC(=O)c3ccco3)c2C#N)CO1 | < 2 (inactive)
32 | CCn1cc(C(=O)O)c(=O)c2cnc(N3CCN(C(=S)NC(=O)c4ccccc4Cl)CC3)nc21 | < 2 (inactive)
33 | N#Cc1c(NC(=O)c2cccc(F)c2)sc2c1CCCC2 | > 2
34 | Cc1ccc2nc(/C(C#N)=C\c3ccc([N+](=O)[O-])o3)[nH]c2c1 | > 2
35 | CC1CCc2c(sc(NC(=O)c3ccc([N+](=O)[O-])o3)c2C#N)C1 (stereo not drawn) | < 2 (inactive)
36 | Nc1c(NC(=O)c2ccc([N+](=O)[O-])o2)sc2c1CCCC2 | > 2
37 | CCn1cc(C(=O)O)c(=O)c2cnc(N3CCN(C(=S)Nc4ccccc4OC)CC3)nc21 | < 2 (inactive)
38 | N#Cc1c(NC(=O)c2ccc([N+](=O)[O-])o2)sc2c1CCC2 | > 2
39 | N#Cc1c(NC(=O)c2ccco2)sc2c1CCC2 | < 2 (inactive)
40 | Cc1ccc(C(=O)Nc2sc3c(c2C#N)CCCCC3)o1 | < 2 (inactive)
41 | O=C(Nc1cccc(NC(=O)c2ccccc2Cl)c1)c1ccc([N+](=O)[O-])o1 | > 2
42 | CCn1cc(C(=O)O)c(=O)c2cnc(N3CCN(C(=S)Nc4ccc(Cl)cc4)CC3)nc21 | < 2 (inactive)
43 | CCn1cc(C(=O)O)c(=O)c2cnc(N3CCN(C(=S)NC)CC3)nc21 | < 2 (inactive)
44 | CCn1cc(C(=O)O)c(=O)c2cnc(N3CCN(C(=S)Nc4ccccc4C(F)(F)F)CC3)nc21 | > 2 and < 2 (inactive)
45 | N#Cc1c(NC(=O)c2ccc(-c3ccccc3[N+](=O)[O-])o2)sc2c1CCCC2 | < 2 (inactive)
46 | CCn1cc(C(=O)O)c(=O)c2cnc(N3CCN(C(=S)NC(=O)c4cccc(C)c4)CC3)nc21 | > 2
47 | Cc1ccc(C(=O)Nc2sc3c(c2C#N)CCC3)o1 | < 2 (inactive)
48 | CCn1cc(C(=O)O)c(=O)c2cnc(N3CCN(C(=S)Nc4ccccc4Cl)CC3)nc21 | > 2
